Test results reported in ChEMBL document CHEMBL4480426, “Novel multi-target directed ligands based on annelated xanthine scaffold with aromatic substituents acting on adenosine receptor and monoamine oxidase B. Synthesis, in vitro and in silico studies” (Bioorg Med Chem, 2019).

Assays:
Adenosine receptor A1 [1] = target: T1, Adenosine receptor A1 (Homo sapiens, UniProt P30542); experiment: Displacement of [3H]CCPA from recombinant human adenosine A1 receptor expressed in CHO cells; type: cell-based
T1 sequence (P30542 whole entry): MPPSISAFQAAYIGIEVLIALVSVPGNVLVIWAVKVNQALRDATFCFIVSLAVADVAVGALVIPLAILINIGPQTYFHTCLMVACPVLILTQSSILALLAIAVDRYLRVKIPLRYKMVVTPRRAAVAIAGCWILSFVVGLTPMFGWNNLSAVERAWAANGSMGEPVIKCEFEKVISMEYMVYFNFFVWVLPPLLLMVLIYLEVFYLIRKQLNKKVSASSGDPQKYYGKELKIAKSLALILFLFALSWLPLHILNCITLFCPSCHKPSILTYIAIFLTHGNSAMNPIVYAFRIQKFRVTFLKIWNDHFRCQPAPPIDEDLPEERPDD

[2] = target: T2, Adenosine receptor A3 (Homo sapiens) (UniProt P0DMS8); experiment: Displacement of [3H]PSB11 from recombinant human adenosine A3 receptor expressed in CHO cells at 1 uM relative to control; type: cell-based
T2 sequence (whole entry): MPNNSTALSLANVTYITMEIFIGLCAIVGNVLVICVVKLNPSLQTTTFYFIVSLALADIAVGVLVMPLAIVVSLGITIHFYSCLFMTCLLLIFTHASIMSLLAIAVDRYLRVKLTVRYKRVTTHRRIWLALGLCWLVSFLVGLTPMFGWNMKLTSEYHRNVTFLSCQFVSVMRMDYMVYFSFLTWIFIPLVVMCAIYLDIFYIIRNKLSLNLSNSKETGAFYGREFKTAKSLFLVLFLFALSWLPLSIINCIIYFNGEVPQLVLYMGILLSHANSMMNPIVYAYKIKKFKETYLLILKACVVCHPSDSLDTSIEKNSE
Outline: (§1)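 Purchased membranes of CHO cells expressing human A1 ([3H]CCPA) or human A3 ([3H]PSB-11). A single high compound concentration is screened first; for potent compounds, full inhibition curves spanning 3 orders of magnitude. At least three independent experiments.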

Adenosine receptor A2a [3] = target: T3, Adenosine receptor A2a (Homo sapiens, UniProt P29274); experiment: Displacement of [3H]MSX2 from recombinant human adenosine A2a receptor expressed in HEK293 cells; type: cell-based
[4] = target: T4, Adenosine receptor A1 (Homo sapiens) (UniProt P30542); experiment: Displacement of [3H]CCPA from recombinant human adenosine A1 receptor expressed in CHO cells at 1 uM relative to control; type: cell-based; outline: as §1
T4 sequence (whole entry): T1 sequence (P30542 whole entry)

[5] = target: T5, Amine oxidase [flavin-containing] A (Homo sapiens, UniProt P21397); experiment: Inhibition of recombinant human MAOA expressed in baculovirus infected BTI insect cells using p-tyramine as substrate preincubated for 30 mins followed by substrate addition and measured over 45 mins by horseradish peroxidase-Amplex Red-coupled fluorometric assay
T5 sequence (P21397 whole entry): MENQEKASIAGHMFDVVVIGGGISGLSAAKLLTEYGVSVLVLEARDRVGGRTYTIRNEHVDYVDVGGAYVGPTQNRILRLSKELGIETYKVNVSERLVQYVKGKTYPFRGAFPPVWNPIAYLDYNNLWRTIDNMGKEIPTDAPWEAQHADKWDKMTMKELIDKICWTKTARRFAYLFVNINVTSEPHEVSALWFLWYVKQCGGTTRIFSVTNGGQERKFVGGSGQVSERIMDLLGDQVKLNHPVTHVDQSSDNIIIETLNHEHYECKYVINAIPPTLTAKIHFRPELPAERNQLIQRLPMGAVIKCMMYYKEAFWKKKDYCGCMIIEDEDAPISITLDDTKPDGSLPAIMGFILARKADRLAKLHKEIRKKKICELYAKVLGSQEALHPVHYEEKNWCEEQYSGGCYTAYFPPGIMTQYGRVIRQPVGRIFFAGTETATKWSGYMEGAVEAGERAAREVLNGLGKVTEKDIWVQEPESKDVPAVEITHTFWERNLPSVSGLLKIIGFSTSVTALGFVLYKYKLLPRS
Outline: (§2)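 Human recombinant MAO-A or MAO-B enzyme. Activity detected fluorometrically with the Amplex Red monoamine oxidase assay.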

[6] = target: T6, Adenosine receptor A2b (Homo sapiens) (UniProt P29275); experiment: Displacement of [3H]PSB603 from recombinant human adenosine A2b receptor expressed in HEK293 cells at 1 uM relative to control; type: cell-based
T6 sequence (whole entry): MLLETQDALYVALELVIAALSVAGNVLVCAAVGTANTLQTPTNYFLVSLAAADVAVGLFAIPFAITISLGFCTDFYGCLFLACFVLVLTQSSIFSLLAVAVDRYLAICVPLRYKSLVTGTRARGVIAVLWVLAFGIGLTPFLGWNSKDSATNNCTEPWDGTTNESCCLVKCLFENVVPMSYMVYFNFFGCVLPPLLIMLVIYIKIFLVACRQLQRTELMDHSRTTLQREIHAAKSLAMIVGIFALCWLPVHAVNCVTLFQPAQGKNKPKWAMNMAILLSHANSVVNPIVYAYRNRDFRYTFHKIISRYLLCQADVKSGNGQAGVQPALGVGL
Outline: (§3)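 Purchased membranes of HEK cells expressing human A2A ([3H]MSX-2) or human A2B ([3H]PSB-603). A single high compound concentration is screened first; for potent compounds, full inhibition curves spanning 3 orders of magnitude. At least three independent experiments.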

Adenosine receptor A2b = target: T7, Adenosine receptor A2b (Homo sapiens, UniProt P29275); experiment: Displacement of [3H]PSB603 from recombinant human adenosine A2b receptor expressed in HEK293 cells; type: cell-based
T7 sequence (P29275 whole entry): T6 sequence (whole entry)

[7] = target: T5, Amine oxidase [flavin-containing] A; experiment: Inhibition of recombinant human MAOA expressed in baculovirus infected BTI insect cells at 1 to 100 uM using p-tyramine as substrate preincubated for 30 mins followed by substrate addition and measured over 45 mins by horseradish peroxidase-Amplex Red-coupled fluorometric assay relative to control; details: 0.75 h; outline: as §2
[8] = target: T8, Amine oxidase [flavin-containing] B (Homo sapiens, UniProt P27338); experiment: Inhibition of recombinant human MAOB expressed in baculovirus infected BTI insect cells at 1 to 100 uM using p-tyramine as substrate preincubated for 30 mins followed by substrate addition and measured over 45 mins by horseradish peroxidase-Amplex Red-coupled fluorometric assay relative to control; details: 0.75 h; outline: as §2
T8 sequence (P27338 whole entry): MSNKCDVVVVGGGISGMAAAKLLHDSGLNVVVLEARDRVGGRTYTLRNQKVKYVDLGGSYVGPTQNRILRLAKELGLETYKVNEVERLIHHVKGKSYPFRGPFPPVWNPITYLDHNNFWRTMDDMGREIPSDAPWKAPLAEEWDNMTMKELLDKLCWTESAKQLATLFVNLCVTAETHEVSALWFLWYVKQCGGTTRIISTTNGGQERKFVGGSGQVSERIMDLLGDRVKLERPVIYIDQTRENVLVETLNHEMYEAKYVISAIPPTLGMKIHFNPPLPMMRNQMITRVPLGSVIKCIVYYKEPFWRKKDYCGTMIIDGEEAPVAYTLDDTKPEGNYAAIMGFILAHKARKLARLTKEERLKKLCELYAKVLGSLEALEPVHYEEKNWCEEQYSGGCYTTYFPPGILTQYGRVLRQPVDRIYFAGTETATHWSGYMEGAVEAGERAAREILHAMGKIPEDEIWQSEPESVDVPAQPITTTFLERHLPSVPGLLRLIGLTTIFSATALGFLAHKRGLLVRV

[9] = target: T8, Amine oxidase [flavin-containing] B; experiment: Inhibition of recombinant human MAOB expressed in baculovirus infected BTI insect cells using p-tyramine as substrate preincubated for 30 mins followed by substrate addition and measured over 45 mins by horseradish peroxidase-Amplex Red-coupled fluorometric assay; outline: as §2
Adenosine receptor A3 = target: T9, Adenosine receptor A3 (Homo sapiens, UniProt P0DMS8); experiment: Displacement of [3H]PSB11 from recombinant human adenosine A3 receptor expressed in CHO cells; type: cell-based
T9 sequence (P0DMS8 whole entry): T2 sequence (whole entry)

Adenosine receptor A2a [10] = target: T3, Adenosine receptor A2a; experiment: Displacement of [3H]MSX2 from recombinant human adenosine A2a receptor expressed in HEK293 cells at 1 uM relative to control; type: cell-based; outline: as §3
Adenosine receptor A1 [11] = target: T10, Adenosine receptor A1 (Rattus norvegicus, UniProt P25099); experiment: Displacement of [3H]CCPA from adenosine A1 receptor in rat brain cortical membranes; type: cell membranes
T10 sequence (P25099 whole entry): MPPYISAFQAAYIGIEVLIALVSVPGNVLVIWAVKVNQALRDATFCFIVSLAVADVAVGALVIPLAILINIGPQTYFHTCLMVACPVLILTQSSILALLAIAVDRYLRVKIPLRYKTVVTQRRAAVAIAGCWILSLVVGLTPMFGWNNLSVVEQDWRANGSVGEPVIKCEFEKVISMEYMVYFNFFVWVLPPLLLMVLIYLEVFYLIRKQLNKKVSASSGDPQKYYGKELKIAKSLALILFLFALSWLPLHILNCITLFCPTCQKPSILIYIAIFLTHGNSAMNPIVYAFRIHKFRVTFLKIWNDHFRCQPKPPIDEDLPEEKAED

T3 sequence (P29274 whole entry): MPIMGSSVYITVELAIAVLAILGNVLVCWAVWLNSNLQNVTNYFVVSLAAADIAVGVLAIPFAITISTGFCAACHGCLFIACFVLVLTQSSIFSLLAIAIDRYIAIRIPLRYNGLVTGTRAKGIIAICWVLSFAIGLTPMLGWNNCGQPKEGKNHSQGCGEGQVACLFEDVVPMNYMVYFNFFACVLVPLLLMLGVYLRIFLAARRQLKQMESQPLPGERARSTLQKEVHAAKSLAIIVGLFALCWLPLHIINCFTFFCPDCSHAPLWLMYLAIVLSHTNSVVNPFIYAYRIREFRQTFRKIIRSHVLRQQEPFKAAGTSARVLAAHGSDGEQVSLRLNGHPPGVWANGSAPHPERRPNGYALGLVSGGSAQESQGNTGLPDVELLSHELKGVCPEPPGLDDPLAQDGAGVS

Ki (Adenosine receptor A1 [1]) [µM]	inhibition [2] [%]	Ki (Adenosine receptor A2a [3]) [µM]	inhibition [4] [%]	IC50 [5] [µM]	inhibition [6] [%]	Ki (Adenosine receptor A2b) [µM]	inhibition (INH) [7] [%]	inhibition (INH) [8] [%]	IC50 [9] [µM]	Ki (Adenosine receptor A3) [µM]	inhibition (Adenosine receptor A2a [10]) [%]	Ki (Adenosine receptor A1 [11]) [µM]	SMILES
> 1	11	1.08	11	> 1	40	> 1	14	39	> 1	> 1			Cn1c(=O)c2c(nc3n2CCCCN3Cc2ccccc2F)n(C)c1=O
> 1	11	> 1	1	> 1	22	> 1	-2		0.515	> 1	29		Cn1c(=O)c2c(nc3n2CCN3Cc2ccc(Cl)c(Cl)c2)n(C)c1=O
> 1	30	> 1	23	> 1	21	> 1	16	42	> 1	> 1	42		Cn1c(=O)c2c(nc3n2CCN3Cc2ccc(Cl)cc2)n(C)c1=O
> 1	31	1.58	16	> 1	5	> 1	-2		0.282	> 1			Cn1c(=O)c2c(nc3n2CCCCN3Cc2ccc(Cl)cc2Cl)n(C)c1=O
0.396	22	0.369		> 1	30	> 1	11	39	> 1	> 1			Cn1c(=O)c2c(nc3n2CCN3Cc2cccc(Br)c2)n(C)c1=O
		1.02				> 1		40	> 1	> 1		1.41	Cc1ccccc1CN1CCCn2c1nc1c2c(=O)n(C)c(=O)n1C
> 1	10	> 1	13	> 1	13	> 1	6		0.364	> 1			Cn1c(=O)c2c(nc3n2CCCCN3Cc2ccc(Cl)cc2)n(C)c1=O
